Compounds with a hit are over-represented: about 1.4% of the library has one in this group of screens.
INS-1E GSIS act – primary screen for activators of insulin secretion dependent on glucose, INS-1E cells, GLuc reporter luminescence; INS-1E GLuc reporter insulin secretion, 2-3 h; hit rate 0.61% among 370,000; AID 743287; activation, % at 16.6 µM;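 active means lowest replicate activation of at least 40%, so every replicate reaches that level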;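 further: 0% = median of neutral control wells and 100% = median of IBMX positive control wells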
PDI turbidity – PDI (human) enzyme inhibition | PDI insulin aggregation turbidity, A650, 90 min | inhibition, % at 10 µM | hit rate 0.052% among 350,000;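 active means mean inhibition across replicates of 30% or more, whatever share of single replicates reach that level; inconclusive means mean inhibition below 30% while every single replicate reaches 30%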
Env fusion inh – inhibitors of HIV Env-mediated cell fusion; HeLa-JRFL Env/CEM21 cell fusion, luciferase; inhibition, % at 12.3 µM; hit rate 1.1% among 360,000; AID 651610;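 active means mean replicate inhibition score of at least 50 and every replicate individually at or above 50; inconclusive means only one of the two criteria met; inactive means mean below 50 and not all replicates reaching 50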;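 further: 0% = plate neutral controls and 100% = maraviroc near 300 nM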
FN deposit inh – fibronectin deposition inhibition; inhibition, % at 12.6 µM; AH1F fibroblasts, Alexa488-fibronectin deposition fluorescence, overnight; hit rate 0.086% among 350,000;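 active means mean inhibition across replicates of 30% or more, regardless of how many single replicates reach that level; inconclusive means mean under 30% yet at least half of replicates reach 30%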;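 further: positive control wells lacked labelled fibronectin entirely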
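Material – AH1F fibroblast monolayer, labelled fibronectin deposition · Reagent – labelled fibronectin 24 nM · Timing – 1 h adhesion, overnight exposure · Measured by – fluorescence at 485 nm excitation, 525 nm emission · Read-out – inhibition of fibronectin deposition signal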
ERp5 inh – inhibitors of human ERp5. AID 651711. hit rate 0.05% among 350,000. ERp5 insulin aggregation, absorbance 650 nm, 90 min. Q15084. inhibition, % at 9.99 µM;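 active means mean replicate inhibition above about 25%, with every replicate also reaching it, limit read from the data, passing the limit was not always enough; inconclusive means only one of those two criteria met; inactive means neither criterion met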
Target sequence (Q15084 whole entry, looked up): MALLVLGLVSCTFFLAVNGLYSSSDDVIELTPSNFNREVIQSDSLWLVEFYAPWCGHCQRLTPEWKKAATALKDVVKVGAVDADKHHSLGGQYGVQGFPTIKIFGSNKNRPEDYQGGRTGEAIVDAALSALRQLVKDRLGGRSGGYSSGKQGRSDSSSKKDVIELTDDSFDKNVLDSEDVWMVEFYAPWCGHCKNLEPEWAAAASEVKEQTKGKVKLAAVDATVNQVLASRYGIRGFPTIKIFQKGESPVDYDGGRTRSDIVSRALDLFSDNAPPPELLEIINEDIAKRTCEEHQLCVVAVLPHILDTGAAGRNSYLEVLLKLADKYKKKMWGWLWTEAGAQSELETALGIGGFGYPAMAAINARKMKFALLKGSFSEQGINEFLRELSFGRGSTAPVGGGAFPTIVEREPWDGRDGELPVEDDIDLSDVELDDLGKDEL
Starred values were filed as active, the others as inactive; u = inconclusive; x = no result given; [ ] = another dose, or the depositor's remark.

SMILES | INS-1E GSIS act | PDI turbidity | Env fusion inh | FN deposit inh | ERp5 inh
O=C(NCCOc1ccccc1)c1cc([N+](=O)[O-])ccc1N1CCOCC1 | 3 | 3 | 2 | -22 | 11
O=C1C=CC(=O)N1c1ccccc1N1C(=O)C=CC1=O | x | 2 | -65 | 40* | 11
O=C(CSc1cccc2cccnc12)N/N=C/c1ccncc1 | 6 | 3 | 6 | x | -1
CCCCCCCCN1C(=O)[C@H](CC(=O)NCc2ccc(OC)c(OC)c2)C[C@@]2(C(=O)OC)CCCCC=C12 | x | x | 118* | -6 | -2
COc1ccc(NC(=O)C(=O)NCC2CCCN2S(=O)(=O)c2cccs2)cc1 (stereo not given) | 30 | -2 | 83* | 12 | 0
CCOc1ccc(CCNC(=O)COC(=O)/C=C/c2ccc(OC)c(OC)c2)cc1OCC | 3 | 7 | -9 | 1 | -22
CC(C)C#Cc1cnc2c(c1)C(=O)N([C@@H](C)CO)C[C@H](C)[C@@H](CN(C)C(=O)Nc1cccc(F)c1)O2 | -36 | x | x | 3 | 5
CC(C)NC(=O)Nc1ccc2c(c1)CC(=O)N([C@@H](C)CO)C[C@@H](C)[C@@H](CN(C)CC1CCCCC1)O2 | 8 | x | -15[16.7 µM] | x | -3
Cc1cc(OCc2cc(C(=O)N3CCC(Oc4cccnc4)CC3)no2)cc(C)c1Cl | -53 | 16 | 67* | x | 3
CN1c2ccc(-c3cccc(F)c3)cc2[C@H]2[C@H](CCN2C(=O)c2ccc3c(c2)OCO3)[C@@H]1CO | -21 | x | x | 8 | 3
C=C[C@H](Cc1ccccc1)N(Cc1ccccc1)S(=O)(=O)N(Cc1ccccc1)[C@H](C=C)Cc1ccccc1 | 2 | -3 | 61* | 14 | 6
O=C(C[C@@H]1C[C@H]2c3cc(NC(=O)Nc4ccc(F)cc4)ccc3O[C@H]2[C@@H](CO)O1)NCC1CC1 | -1 | x | x | 0 | x
CNC[C@H]1Oc2c(NS(C)(=O)=O)cccc2C(=O)N([C@@H](C)CO)C[C@H]1C | 24 | x | -22[16.7 µM] | x | -1
CC(=O)c1c(C)[nH]c(C(=O)CSc2nnc(C3CCCCC3)n2N)c1C | x | -2 | 64* | -8 | x
CO[C@@H](C(=O)N(C)C[C@H]1OCc2ccccc2-c2c(n(C)c3ccccc23)C(=O)N([C@@H](C)CO)C[C@H]1C)c1ccccc1 | -26 | x | -48[16.7 µM] | 1 | x
CCOc1nc(-c2ccccc2)c2cc(Br)ccc2n1 | 47* | 8 | -6 | 3 | 3
CO[C@@H](C(=O)N(C)C[C@H]1OCc2ccccc2-c2c(n(C)c3ccccc23)C(=O)N([C@@H](C)CO)C[C@@H]1C)c1ccccc1 | -7 | x | 55*[16.7 µM] | -8 | -2
CO[C@H]1CN(C)C(=O)c2cc(NC(=O)c3cccc(F)c3)ccc2OC[C@H](C)N(CC2CC2)C[C@H]1C | 1 | x | x | 11 | -8
CCOC(=O)N1CCN(c2nc(-c3cccs3)nc3ccccc23)CC1 | 3 | 9 | 6 | -7 | 3
CC(=O)c1c(O)c2cccc3c2n(c1=O)CCC3 | 40* | 0 | 26 | 4 | 1
CN(C)CCn1c(=O)n(-c2cccc(Cl)c2)c(=O)c2c3c(sc21)CCCCC3 | -6 | -5 | 130* | -1 | -3
CN(C)C(=O)c1ccc(-c2ccc3c(c2)[C@H]2[C@H](CCN2C(=O)C2CC2)[C@@H](CO)N3C)cc1 | 2 | x | x | -6 | -1
O=C(C[C@H]1CC[C@@H](NC(=O)Nc2ccccc2F)[C@@H](CO)O1)NCc1ccc(-c2ccccc2)cc1 | -30 | x | x | x | -3
CSc1ncnc2c1ncn2CCCN[C@H](C)c1cccc2ccccc12 | -17 | 0 | 58* | -6 | -1
COc1ccc(C2=NN(C(=O)c3ccco3)C(c3cccs3)C2)cc1OC (stereo not given) | 81* | 0 | 4 | 8 | -2
SMILES | INS-1E GSIS act | PDI turbidity | Env fusion inh | FN deposit inh | ERp5 inh
Cc1ccc(NC(=O)CSc2nc(-c3ccco3)cc(C(F)(F)F)n2)cc1C | x | -5 | 56* | 2 | x
CC(C)c1[nH]nc2c1C(c1ccc(F)cc1)NC2=O (stereo not given) | 25 | x | -9 | 14 | -3
C[C@@H]1CCCCO[C@@H](CN(C)S(=O)(=O)c2ccc(F)cc2)[C@H](C)CN([C@@H](C)CO)C(=O)c2cc(NC(=O)C3CCCCC3)ccc2O1 | -30 | x | 10[16.7 µM] | 0 | -2
O=C(/C=C/c1ccc2c(c1)OCO2)c1ccc(O)cc1O | 2 | 73* | -64 | 11 | 5
Cc1cc(Cl)ccc1OCC(=O)NCCOc1nc(N2CCOCC2)nc(N2CCOCC2)n1 | x | -2 | 94* | 29 | x
Cc1ccccc1-c1cnc2c(c1)C(=O)N([C@@H](C)CO)C[C@@H](C)[C@@H](CN(C)C(=O)c1ccc(F)cc1)O2 | -18 | x | -4[16.7 µM] | -7 | 6
COc1ccc(Cn2c(=O)[nH]c3cc(C(=O)N4CCN(c5ccccc5OC)CC4)ccc3c2=O)cc1 | x | -5 | x | x | x
